Assay results: ChEMBL document CHEMBL2177094, “Structure dependence of long-chain [18F]fluorothia fatty acids as myocardial fatty acid oxidation probes” (J Med Chem, 2012); call rule not given here

Experiments:
Heart [1] = assay: Biodistribution in overnight fasted Sprague-Dawley rat heart organic fraction at 0.7 to 1.4 MBq, iv at 120 mins by Folch-type extraction method; assay type: ADME, organism-based; conditions: in vivo, 2 h
Method in brief: (§1)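 Female Sprague-Dawley rats, fasted overnight, under isoflurane (3.5% induction, 1.5% maintenance). [18F] tracer in 0.5–1.0% BSA/saline was given by tail vein. POCA group: 30 mg/kg i.p. 120 min before tracer. About 0.5 g tissue was homogenized and sonicated in chloroform/methanol (2:1) at 0 °C, then 40% urea and 5% H2SO4 were added and spun 10 min at 1,800 g. Aqueous, organic and pellet fractions were counted as % of total.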

Muscle tissue [2] = assay: Drug uptake in overnight fasted Sprague-Dawley rat muscle at 0.7 to 1.4 MBq, iv at 120 mins; assay type: ADME, organism-based; conditions: in vivo, 2 h
Method in brief: (§2)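 Female rats fasted overnight, under isoflurane (3.5% induction, 1.5% maintenance). 18F-labelled tracer formulated in 0.5–1.0% BSA/saline, injected via tail vein. Tissues harvested at 30 or 120 min, weighed, gamma-counted, decay-corrected. Uptake expressed as % dose kg/g, i.e. tissue CPM × body wt (kg) × 100 / (tissue wt (g) × dose CPM). POCA groups received 30 mg/kg i.p. 2 h before tracer. n = 5–6.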

Muscle tissue [3] = assay: Biodistribution in overnight fasted Sprague-Dawley rat muscle organic fraction at 0.7 to 1.4 MBq, iv preincubated with POCA for 2 hrs before compound administration measured at 30 mins post treatment by Folch-type extraction method; assay type: ADME, organism-based; conditions: in vivo, 0.5 h; method in brief: as §1
Heart [4] = assay: Drug uptake in overnight fasted Sprague-Dawley rat heart at 9 to 11 MBq, iv at 5 mins by microPET analysis; assay type: ADME, organism-based; conditions: in vivo
Method in brief: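 Female rats fasted overnight, under isoflurane. 18F-labelled tracer (9–11 MBq) given into a tail vein. Dynamic PET acquisition over the upper thorax for 50 min, then a static whole-body scan 55–115 min post-injection. 2–5 rats per tracer.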

Lung [5] = assay: Drug uptake in overnight fasted Sprague-Dawley rat lung at 0.7 to 1.4 MBq, iv at 120 mins; assay type: ADME, organism-based; conditions: in vivo, 2 h; method in brief: as §2
Muscle tissue [6] = assay: Biodistribution in overnight fasted Sprague-Dawley rat muscle pellet fraction at 0.7 to 1.4 MBq, iv preincubated with POCA for 2 hrs before compound administration measured at 30 mins post treatment by Folch-type extraction method; assay type: ADME, organism-based; conditions: in vivo, 0.5 h; method in brief: as §1
Liver [7] = assay: Biodistribution in overnight fasted Sprague-Dawley rat liver pellet fraction at 0.7 to 1.4 MBq, iv at 120 mins by Folch-type extraction method; assay type: ADME, organism-based; conditions: in vivo, 2 h; method in brief: as §1
Liver [8] = assay: Biodistribution in overnight fasted Sprague-Dawley rat liver organic fraction at 0.7 to 1.4 MBq, iv at 120 mins by Folch-type extraction method; assay type: ADME, organism-based; conditions: in vivo, 2 h; method in brief: as §1
Brain [9] = assay: Drug uptake in overnight fasted Sprague-Dawley rat brain at 0.7 to 1.4 MBq, iv at 120 mins; assay type: ADME, organism-based; conditions: in vivo, 2 h
Method in brief: (§3)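 Overnight-fasted female Sprague-Dawley rats under isoflurane received the [18F] tracer in 0.5–1.0% BSA/saline by tail vein. POCA group: 30 mg/kg i.p. 2 h before tracer. Tissues were excised at 30 or 120 min, weighed and gamma-counted with decay correction. Uptake = % dose kg/g, i.e. CPM tissue × body wt (kg) × 100 / (tissue wt (g) × CPM dose). n = 5–6.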

Muscle tissue [10] = assay: Biodistribution in overnight fasted Sprague-Dawley rat muscle organic fraction at 0.7 to 1.4 MBq, iv preincubated with POCA for 2 hrs before compound administration measured at 120 mins post treatment by Folch-type extraction method; assay type: ADME, organism-based; conditions: in vivo; method in brief: as §1
Brain [11] = assay: Drug uptake in overnight fasted Sprague-Dawley rat brain at 0.7 to 1.4 MBq, iv at 30 mins; assay type: ADME, organism-based; conditions: in vivo, 0.5 h; method in brief: as §3
Kidney [12] = assay: Drug uptake in overnight fasted Sprague-Dawley rat kidney at 0.7 to 1.4 MBq, iv at 30 mins; assay type: ADME, organism-based; conditions: in vivo, 0.5 h; method in brief: as §2
Muscle tissue [13] = assay: Drug uptake in overnight fasted Sprague-Dawley rat muscle at 0.7 to 1.4 MBq, iv at 30 mins; assay type: ADME, organism-based; conditions: in vivo, 0.5 h; method in brief: as §2
Lung [14] = assay: Drug uptake in overnight fasted Sprague-Dawley rat lung at 0.7 to 1.4 MBq, iv preincubated with POCA for 2 hrs before compound administration measured at 120 mins post treatment; assay type: ADME, organism-based; conditions: in vivo; method in brief: as §2
Heart [15] = assay: Biodistribution in overnight fasted Sprague-Dawley rat heart pellet fraction at 0.7 to 1.4 MBq, iv at 30 mins by Folch-type extraction method; assay type: ADME, organism-based; conditions: in vivo, 0.5 h; method in brief: as §1
Heart [16] = assay: Biodistribution in overnight fasted Sprague-Dawley rat heart organic fraction at 0.7 to 1.4 MBq, iv preincubated with POCA for 2 hrs before compound administration measured at 30 mins post treatment by Folch-type extraction method; assay type: ADME, organism-based; conditions: in vivo, 0.5 h; method in brief: as §1
Kidney [17] = assay: Drug uptake in overnight fasted Sprague-Dawley rat kidney at 0.7 to 1.4 MBq, iv at 120 mins; assay type: ADME, organism-based; conditions: in vivo, 2 h; method in brief: as §2
Muscle tissue [18] = assay: Biodistribution in overnight fasted Sprague-Dawley rat muscle aqueous fraction at 0.7 to 1.4 MBq, iv at 120 mins by Folch-type extraction method; assay type: ADME, organism-based; conditions: in vivo, 2 h; method in brief: as §1
Liver [19] = assay: Biodistribution in overnight fasted Sprague-Dawley rat liver aqueous fraction at 0.7 to 1.4 MBq, iv preincubated with POCA for 2 hrs before compound administration measured at 30 mins post treatment by Folch-type extraction method; assay type: ADME, organism-based; conditions: in vivo, 0.5 h; method in brief: as §1
Liver [20] = assay: Biodistribution in overnight fasted Sprague-Dawley rat liver aqueous fraction at 0.7 to 1.4 MBq, iv preincubated with POCA for 2 hrs before compound administration measured at 120 mins post treatment by Folch-type extraction method; assay type: ADME, organism-based; conditions: in vivo; method in brief: as §1
Bone [21] = assay: Drug uptake in overnight fasted Sprague-Dawley rat bone at 9 to 11 MBq, iv at 55 to 115 mins by microPET analysis; assay type: ADME, organism-based, Bone element; conditions: in vivo
Method in brief: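 Overnight-fasted female Sprague-Dawley rats under isoflurane were scanned by microPET/CT after tail-vein tracer. Dynamic acquisition over the upper thorax ran for 50 min, then a static whole-body scan from 55–115 min p.i. 2–5 rats per tracer; preliminary, representative images.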

Liver [22] = assay: Biodistribution in overnight fasted Sprague-Dawley rat liver pellet fraction at 0.7 to 1.4 MBq, iv at 30 mins by Folch-type extraction method; assay type: ADME, organism-based; conditions: in vivo, 0.5 h; method in brief: as §1
Liver [23] = assay: Biodistribution in overnight fasted Sprague-Dawley rat liver pellet fraction at 0.7 to 1.4 MBq, iv preincubated with POCA for 2 hrs before compound administration measured at 30 mins post treatment by Folch-type extraction method; assay type: ADME, organism-based; conditions: in vivo, 0.5 h; method in brief: as §1
Muscle tissue [24] = assay: Biodistribution in overnight fasted Sprague-Dawley rat muscle aqueous fraction at 0.7 to 1.4 MBq, iv preincubated with POCA for 2 hrs before compound administration measured at 30 mins post treatment by Folch-type extraction method; assay type: ADME, organism-based; conditions: in vivo, 0.5 h; method in brief: as §1
Lung [25] = assay: Drug uptake in overnight fasted Sprague-Dawley rat lung at 0.7 to 1.4 MBq, iv preincubated with POCA for 2 hrs before compound administration measured at 30 mins post treatment; assay type: ADME, organism-based; conditions: in vivo, 0.5 h; method in brief: as §2
Bone [26] = assay: Drug uptake in overnight fasted Sprague-Dawley rat bone at 0.7 to 1.4 MBq, iv at 120 mins; assay type: ADME, organism-based, Bone element; conditions: in vivo, 2 h; method in brief: as §3
Heart [27] = assay: Biodistribution in overnight fasted Sprague-Dawley rat heart organic fraction at 0.7 to 1.4 MBq, iv preincubated with POCA for 2 hrs before compound administration measured at 120 mins post treatment by Folch-type extraction method; assay type: ADME, organism-based; conditions: in vivo; method in brief: as §1
Liver [28] = assay: Biodistribution in overnight fasted Sprague-Dawley rat liver aqueous fraction at 0.7 to 1.4 MBq, iv at 30 mins by Folch-type extraction method; assay type: ADME, organism-based; conditions: in vivo, 0.5 h; method in brief: as §1
Heart [29] = assay: Biodistribution in overnight fasted Sprague-Dawley rat heart aqueous fraction at 0.7 to 1.4 MBq, iv preincubated with POCA for 2 hrs before compound administration measured at 30 mins post treatment by Folch-type extraction method; assay type: ADME, organism-based; conditions: in vivo, 0.5 h; method in brief: as §1

SMILES	Drug uptake (Heart [1]) [%]	Drug uptake (Muscle tissue [2]) [%IDKg/g]	Drug uptake (Muscle tissue [3]) [%]	Drug uptake (Heart [4])	Drug uptake (Lung [5]) [%IDKg/g]	Drug uptake (Muscle tissue [6]) [%]	Drug uptake (Liver [7]) [%]	Drug uptake (Liver [8]) [%]	Drug uptake (Brain [9]) [%IDKg/g]	Drug uptake (Muscle tissue [10]) [%]	Drug uptake (Brain [11]) [%IDKg/g]	Drug uptake (Kidney [12]) [%IDKg/g]	Drug uptake (Muscle tissue [13]) [%IDKg/g]	Drug uptake (Lung [14]) [%IDKg/g]	Drug uptake (Heart [15]) [%]	Drug uptake (Heart [16]) [%]	Drug uptake (Kidney [17]) [%IDKg/g]	Drug uptake (Muscle tissue [18]) [%]	Drug uptake (Liver [19]) [%]	Drug uptake (Liver [20]) [%]	further results
O=C(O)CCSCCCCCCCCCCCCCC[18F]	26.14	0.0181	47.15	Active	0.0339	27.04	36.13	55.69	0.0143	58.25	0.02	0.1872	0.0303	0.0244	78.72	67.58	0.0726	11.58	31.69	10.23	Drug uptake (Bone [21]): Active; Drug uptake (Liver [22]): 32.97%; Drug uptake (Liver [23]): 16.53%; Drug uptake (Muscle tissue [24]): 25.8%; Drug uptake (Lung [25]): 0.0998 %IDKg/g; Drug uptake (Bone [26]): 0.2934 %IDKg/g; Drug uptake (Heart [27]): 74.91%; Drug uptake (Liver [28]): 15.36%; Drug uptake (Heart [29]): 7.73%
O=C(O)CCSCCCCCCCCCCCC[18F]	18.88	0.0109	42.23	Active	0.0183	32.63	63.27	31.39	0.0154	48.14	0.067	0.209	0.031	0.0472	58.8	51.9	0.1014	16.17	20.23	11.52	Drug uptake (Bone [21]): Active; Drug uptake (Liver [22]): 38.21%; Drug uptake (Liver [23]): 38.07%; Drug uptake (Muscle tissue [24]): 25.13%; Drug uptake (Lung [25]): 0.0676 %IDKg/g; Drug uptake (Bone [26]): 0.3143 %IDKg/g; Drug uptake (Heart [27]): 67.98%; Drug uptake (Liver [28]): 13.52%; Drug uptake (Heart [29]): 15.28%
O=C(O)CCSCCCC/C=C\CCCCCCCC[18F]	9.34	0.0171	43.19	Active	0.0228	32.74	59.56	34.75	0.0215	53.25	0.0206	0.2035	0.0201	0.0179	88.67	62.03	0.1244	9.91	16.3	8.1	Drug uptake (Bone [21]): Active; Drug uptake (Liver [22]): 71.69%; Drug uptake (Liver [23]): 24.88%; Drug uptake (Muscle tissue [24]): 24.06%; Drug uptake (Lung [25]): 0.0458 %IDKg/g; Drug uptake (Bone [26]): 0.461 %IDKg/g; Drug uptake (Heart [27]): 66.66%; Drug uptake (Liver [28]): 8.43%; Drug uptake (Heart [29]): 10.15%
O=C(O)CCCCSCCCCCCCCCCCC[18F]	28.56	0.0263	43.43	Active	0.0702	48.85	54.58	35.26	0.022	59.27	0.033	0.2095	0.039	0.0536	70.16	63.99	0.1629	18.18	10.75	7.45	Drug uptake (Bone [21]): Active; Drug uptake (Liver [22]): 44.72%; Drug uptake (Liver [23]): 34.35%; Drug uptake (Muscle tissue [24]): 7.7%; Drug uptake (Lung [25]): 0.1163 %IDKg/g; Drug uptake (Bone [26]): 0.2467 %IDKg/g; Drug uptake (Heart [27]): 74.2%; Drug uptake (Liver [28]): 9.65%; Drug uptake (Heart [29]): 3.84%
